# Reference: ChEMBL document CHEMBL1123105, “New bidentates as full inhibitors of enkephalin-degrading enzymes: synthesis and analgesic properties” (J Med Chem, 1985)
# Target: T1, Neprilysin (Rattus norvegicus, UniProt P07861)
# T1 sequence (P07861 whole entry): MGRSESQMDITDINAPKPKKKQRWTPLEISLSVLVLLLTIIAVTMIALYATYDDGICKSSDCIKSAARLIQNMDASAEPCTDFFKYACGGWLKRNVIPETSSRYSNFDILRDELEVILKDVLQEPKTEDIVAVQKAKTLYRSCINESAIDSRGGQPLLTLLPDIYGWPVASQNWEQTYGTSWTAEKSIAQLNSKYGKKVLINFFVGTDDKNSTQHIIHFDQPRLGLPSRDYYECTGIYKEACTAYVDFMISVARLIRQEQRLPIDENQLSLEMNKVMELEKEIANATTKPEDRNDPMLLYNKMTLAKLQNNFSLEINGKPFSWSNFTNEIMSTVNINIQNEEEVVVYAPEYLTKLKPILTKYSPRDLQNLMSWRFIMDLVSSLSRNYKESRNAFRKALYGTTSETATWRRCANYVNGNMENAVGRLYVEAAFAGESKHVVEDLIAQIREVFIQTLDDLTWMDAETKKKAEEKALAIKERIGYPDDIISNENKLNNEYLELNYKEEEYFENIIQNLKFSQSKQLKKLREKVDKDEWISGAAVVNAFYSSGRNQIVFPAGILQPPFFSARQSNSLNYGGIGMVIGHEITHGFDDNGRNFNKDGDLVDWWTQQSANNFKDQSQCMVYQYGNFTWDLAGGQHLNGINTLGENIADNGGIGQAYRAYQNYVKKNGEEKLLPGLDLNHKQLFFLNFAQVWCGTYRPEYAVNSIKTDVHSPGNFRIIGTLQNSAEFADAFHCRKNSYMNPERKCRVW
# Assay: In vitro inhibition of enkephalinase purified from […].
# Procedure, shortened: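 Enkephalinase purified from kidney (0.9 ± 0.2 pmol/100 µL final) was preincubated 15 min at 25 °C with or without increasing inhibitor concentrations in 50 mM Tris-HCl, pH 7.4. Tritiated metabolites were separated on polystyrene beads. IC50 came from log probit analysis of five inhibitor concentrations; mean ± SEM of five independent experiments.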
row,SMILES,IC50
1,O=C(CNC(=O)C(Cc1ccccc1)C(=O)NO)NCc1ccccc1 (stereo unspecified),750 nM
2,CC(C)CCNC(=O)CNC(=O)C(CC(=O)NO)Cc1ccccc1 (stereo unspecified),600 nM
3,O=C(O)CNC(=O)C(CC(=O)O)Cc1ccccc1 (stereo unspecified),800 nM
4,CC(C)CCNC(=O)CNC(=O)C(Cc1ccccc1)N(O)C=O (stereo unspecified),30 nM
5,CC(NC(=O)C(CC(=O)NO)Cc1ccccc1)C(=O)O (stereo unspecified),2 nM
6,CC(C)CCNC(=O)CNC(=O)C(Cc1ccccc1)C(=O)NO (stereo unspecified),850 nM
7,O=C(O)CNC(=O)C(Cc1ccccc1)C(=O)O (stereo unspecified),700 nM

# The next lines start with the values.
row,IC50,SMILES
1,10 nM,O=CN(O)CC(Cc1ccccc1)C(=O)NCC(=O)O (stereo unspecified)
2,350 nM,COC(=O)CNC(=O)C(Cc1ccccc1)CN(O)C=O (stereo unspecified)
3,1500 nM,O=CN(O)C(Cc1ccccc1)C(=O)NCC(=O)O (stereo unspecified)
4,1 nM,COC(=O)CNC(=O)C(Cc1ccccc1)C(=O)NO (stereo unspecified)
5,> 1 nM,O=C(O)CNC(=O)C(CNO)Cc1ccccc1 (stereo unspecified)
6,800 nM,CC(C)CCNC(=O)CNC(=O)C(Cc1ccccc1)CN(O)C=O (stereo unspecified)
7,1200 nM,O=CN(O)CC(Cc1ccccc1)C(=O)NCC(=O)NCc1ccccc1 (stereo unspecified)

# Target: T1, Neprilysin
# Assay: 50% inhibitory activity against enkephalinase purified from rabbit kidney with [3H]D-Ala2-Leu-enkephalin (20 nM) as substrate.
row,IC50,SMILES
1,1.7 nM,C[C@H](NC(=O)[C@@H](CC(=O)NO)Cc1ccccc1)C(=O)O (racemic) [KELATORPHAN]
2,1.8 nM,C[C@H](NC(=O)[C@H](CC(=O)NO)Cc1ccccc1)C(=O)O

# Target: not listed separately
# Assay: Inhibitory activity against rat brain Dipeptidyl aminopeptidase using 10 nM of [3H]Leu-enkephalin as substrate
# Procedure, shortened: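 Membrane-bound dipeptidylaminopeptidase purified from rat brain and aminopeptidase M purified from rabbit kidney were each preincubated 15 min at 25 °C with or without increasing inhibitor concentrations in 50 mM Tris-HCl, pH 7.4. […] The reaction was stopped with HCl after 30 min, and tritiated metabolites were separated on polystyrene beads. IC50 came from log probit analysis of five inhibitor concentrations; mean ± SEM.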
row,SMILES,IC50
1,O=C(O)CNC(=O)C(Cc1ccccc1)C(=O)NO (stereo unspecified),3500 nM
2,O=C(O)CNC(=O)C(CC(=O)NO)Cc1ccccc1 (stereo unspecified),21 nM
3,CC(NC(=O)C(CC(=O)NO)Cc1ccccc1)C(=O)O (stereo unspecified),2.1 nM

# Second part, the compound after the results:
row,IC50,SMILES
1,305 nM,O=CN(O)CC(Cc1ccccc1)C(=O)NCC(=O)O (stereo unspecified)
2,232000 nM,O=CN(O)C(Cc1ccccc1)C(=O)NCC(=O)O (stereo unspecified)
